Assay results reported in ChEMBL document CHEMBL1177827, “Discovery of novel 1H-imidazol-2-yl-pyrimidine-4,6-diamines as potential antimalarials” (Bioorg Med Chem Lett, 2010).
Converted amounts (≈) assume the structure as drawn. One block for each compound: values may come before it.

Tests used:
[1] = system: Plasmodium falciparum; test: Antimalarial activity Plasmodium falciparum 3D7; assay type: functional, organism-based
How it was run: (§1)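 P. falciparum-infected human red blood cell proliferation assay, with SYBR Green staining as the read-out of parasite growth. EC50 is the mean of two experiments. Each plate carries mefloquine, sulfadoxine and artemisinin as internal standards.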

[2] = system: Plasmodium falciparum; test: Antimalarial activity Plasmodium falciparum 3BAG; assay type: functional, organism-based; how it was run: as §1
[3] = system: Plasmodium falciparum; test: Antimalarial activity Plasmodium falciparum CAMP R; assay type: functional, organism-based; conditions: CampR; how it was run: as §1
[4] = system: Plasmodium falciparum; test: Antimalarial activity Plasmodium falciparum C188; assay type: functional, organism-based; how it was run: as §1
[5] = system: Plasmodium falciparum; test: Antimalarial activity Plasmodium falciparum D10; assay type: functional, organism-based; how it was run: as §1
[6] = system: Plasmodium falciparum; test: Antimalarial activity Plasmodium falciparum D6; assay type: functional, organism-based; how it was run: as §1
[7] = system: Plasmodium falciparum; test: Antimalarial activity Plasmodium falciparum Dd2; assay type: functional, organism-based; how it was run: as §1
[8] = system: Plasmodium falciparum; test: Antimalarial activity Plasmodium falciparum FcB1; assay type: functional, organism-based; conditions: FcB1/Columbia; how it was run: as §1
[9] = system: Plasmodium falciparum; test: Antimalarial activity Plasmodium falciparum FCR3; assay type: functional, organism-based; conditions: FCR-3/Gambia; how it was run: as §1
[10] = system: Plasmodium falciparum; test: Antimalarial activity Plasmodium falciparum 7G8; assay type: functional, organism-based; how it was run: as §1
[11] = system: Plasmodium falciparum; test: Antimalarial activity Plasmodium falciparum HB3; assay type: functional, organism-based; how it was run: as §1
[12] = system: Plasmodium falciparum; test: Antimalarial activity Plasmodium falciparum K1; assay type: functional, organism-based; how it was run: as §1
[13] = system: Plasmodium falciparum; test: Antimalarial activity Plasmodium falciparum NF54; assay type: functional, organism-based; how it was run: as §1
[14] = system: Plasmodium falciparum; test: Antimalarial activity Plasmodium falciparum TM91C235; assay type: functional, organism-based; how it was run: as §1
[15] = system: Plasmodium falciparum; test: Antimalarial activity Plasmodium falciparum W2; assay type: functional, organism-based; how it was run: as §1
[16] = Metabolic stability in rat microsomes assessed as extraction ratio; assay type: ADME, Microsome
[17] = Metabolic stability in mouse microsomes assessed as extraction ratio; assay type: ADME, Microsome
[18] = Metabolic stability in human microsomes assessed as extraction ratio; assay type: ADME, Microsome
[19] = Thermodynamic solubility at pH 6.8; assay type: physicochemical; conditions: buffer
How it was run: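 Thermodynamic solubility measured at pH 6.8, reported in […].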

[20] = AUC (0 to infinity) in mouse; assay type: ADME, organism-based; design: time infinity; conditions: plasma
[21] = Cmax in mouse; assay type: ADME, organism-based; conditions: in vivo
[22] = Half life in mouse; assay type: ADME, organism-based; conditions: in vivo
[23] = Oral bioavailability in mouse; assay type: ADME, organism-based; conditions: in vivo

SMILES: FC(F)(F)Oc1ccc(Nc2cc(Nc3nccn3-c3cc(N4CCOCC4)cc(C(F)(F)F)c3)ncn2)cc1
EC50 [1]: 532 nM

SMILES: O=C(NCCc1c[nH]cn1)c1cccc(-n2ccnc2Nc2cc(Nc3ccc(OC(F)(F)F)cc3)ncn2)c1
EC50 [1]: 1780 nM

SMILES: Cc1c(Nc2ccc(OC(F)(F)F)cc2)ncnc1Nc1nccn1-c1cccc(C(F)(F)F)c1
EC50 [1]: 4680 nM

SMILES: Cc1nc(Nc2ccc(OC(F)(F)F)cc2)cc(Nc2nccn2-c2cccc(C(=O)NCCc3c[nH]cn3)c2)n1
EC50 [1]: 822 nM

SMILES: FC(F)(F)Oc1ccc(Nc2cc(Nc3nccn3-c3cccc(C(F)(F)F)c3)nc(Oc3ccccc3)n2)cc1
EC50 [1]: 116 nM

SMILES: CS(=O)(=O)c1nc(Nc2ccc(OC(F)(F)F)cc2)cc(Nc2nccn2-c2cccc(C(F)(F)F)c2)n1
EC50 [1]: 291 nM

SMILES: CN(c1cc(Nc2ccc(OC(F)(F)F)cc2)ncn1)c1nccn1-c1cccc(C(F)(F)F)c1
EC50 [1]: 3830 nM

SMILES: COc1nc(Nc2ccc(OC(F)(F)F)cc2)cc(Nc2nccn2-c2cccc(C(F)(F)F)c2)n1
EC50 [1]: 190 nM

SMILES: FC(F)(F)Oc1ccc(Nc2cc(Nc3nccn3-c3cccc(C(F)(F)F)c3)nc(C(F)(F)F)n2)cc1
EC50 [1]: 353 nM

SMILES: FC(F)(F)Oc1ccc(Nc2cc(Nc3nccn3-c3cccc(C(F)(F)F)c3)ncn2)cc1
EC50 [1]: 436 nM

SMILES: FC(F)(F)Oc1ccc(Nc2cc(Nc3nccn3-c3cc(Br)cc(C(F)(F)F)c3)ncn2)cc1
EC50 [1]: 223 nM

SMILES: Oc1nc(Nc2ccc(OC(F)(F)F)cc2)cc(Nc2nccn2-c2cccc(C(F)(F)F)c2)n1
EC50 [1]: 5440 nM

SMILES: FC(F)(F)Oc1ccc(Nc2nccc(Nc3nccn3-c3cccc(C(F)(F)F)c3)n2)cc1
EC50 [1]: 432 nM

SMILES: FC(F)(F)Oc1ccc(Nc2ncnc(Nc3nccn3-c3cccc(C(F)(F)F)c3)n2)cc1
EC50 [1]: 1330 nM

SMILES: Cc1nc(Nc2ccc(OC(F)(F)F)cc2)cc(Nc2nccn2-c2cccc(C(F)(F)F)c2)n1
EC50 [1]: 114 nM

SMILES: OCCN1CCN(c2cc(-n3ccnc3Nc3cc(Nc4ccc(OC(F)(F)F)cc4)ncn3)cc(C(F)(F)F)c2)CC1
EC50 [1]: 175 nM

SMILES: O=C(NCCN1CCOCC1)c1cccc(-n2ccnc2Nc2cc(Nc3ccc(OC(F)(F)F)cc3)ncn2)c1
EC50 [1]: 249 nM

SMILES: Cc1nc(Nc2ccc(OC(F)(F)F)cc2)cc(Nc2nccn2-c2cccc(C(=O)N3CCN(CCO)CC3)c2)n1
EC50 [1]: 768 nM

SMILES: Cc1nc(Nc2ccc(OC(F)(F)F)cc2)cc(Nc2nccn2-c2cccc(C(=O)NCCN3CCCC3)c2)n1
EC50 [1]: 168 nM

SMILES: Cc1nc(Nc2ccc(OC(F)(F)F)cc2)cc(Nc2nccn2-c2cccc(C(=O)NCCCN3CCCC3)c2)n1
EC50 [1]: 224 nM

SMILES: Cc1nc(Nc2ccc(OC(F)(F)F)cc2)cc(Nc2nccn2-c2cccc(C(=O)NCCCN3CCN(C)CC3)c2)n1
EC50 [1]: 239 nM

SMILES: FC(F)(F)Oc1ccc(Nc2ccnc(Nc3nccn3-c3cccc(C(F)(F)F)c3)n2)cc1
EC50 [1]: 268 nM

SMILES: FC(F)(F)Oc1ccc(Nc2nc(Nc3nccn3-c3cccc(C(F)(F)F)c3)c3ccccc3n2)cc1
EC50 [1]: 564 nM

SMILES: FC(F)(F)Oc1ccc(Oc2cc(Nc3nccn3-c3cccc(C(F)(F)F)c3)ncn2)cc1
EC50 [1]: 4240 nM

SMILES: C[C@@H]1CC[C@H]2[C@@H](C)C(=O)O[C@@H]3O[C@@]4(C)CC[C@@H]1[C@]32OO4 [ARTEMISININ]
EC50 [1]: 10 nM

Continued, values first:

EC50 [1]: 34 nM
EC50 [2]: 60 nM
EC50 [3]: 50 nM
EC50 [4]: 140 nM
EC50 [5]: 15 nM
EC50 [6]: 50 nM
EC50 [7]: 71 nM
EC50 [8]: 50 nM
EC50 [9]: 139 nM
EC50 [10]: 95 nM
EC50 [11]: 46 nM
EC50 [12]: 88 nM
EC50 [13]: 33 nM
EC50 [14]: 58 nM
EC50 [15]: 120 nM
hepatic extraction ratio [16]: 0.264
hepatic extraction ratio [17]: < 0.17
hepatic extraction ratio [18]: < 0.28
solubility thermodynamic [19]: 40 µg/mL (≈ 69.1 µM)
AUC(0-inf) [20]: 14.2 µM·h
Cmax [21]: 946 nM
half-life [22]: 12 h
bioavailability [23]: 30%
SMILES: CN1CCN(c2nc(Nc3ccc(OC(F)(F)F)cc3)cc(Nc3nccn3-c3cccc(C(F)(F)F)c3)n2)CC1

EC50 [1]: 53 nM
SMILES: FC(F)(F)Oc1ccc(Nc2cc(Nc3nccn3-c3cccc(C(F)(F)F)c3)nc(NCCN3CCOCC3)n2)cc1

EC50 [1]: 60 nM
SMILES: CC(C)Oc1nc(Nc2ccc(OC(F)(F)F)cc2)cc(Nc2nccn2-c2cccc(C(F)(F)F)c2)n1

EC50 [1]: 74 nM
SMILES: FC(F)(F)Oc1ccc(Nc2cc(Nc3nccn3-c3cccc(C(F)(F)F)c3)nc(-c3ccccc3)n2)cc1

EC50 [1]: 107 nM
SMILES: CSc1nc(Nc2ccc(OC(F)(F)F)cc2)cc(Nc2nccn2-c2cccc(C(F)(F)F)c2)n1

EC50 [1]: 67 nM
SMILES: Cc1nc(Nc2ccc(OC(F)(F)F)cc2)cc(Nc2nccn2-c2cccc(C(=O)NCCCN3CCOCC3)c2)n1

EC50 [1]: 113 nM
SMILES: FC(F)(F)Oc1ccc(Nc2cc(Nc3nccn3-c3cccc(C(F)(F)F)c3)nc(N3CCOCC3)n2)cc1

EC50 [1]: 49 nM
SMILES: Nc1nc(Nc2ccc(OC(F)(F)F)cc2)cc(Nc2nccn2-c2cccc(C(F)(F)F)c2)n1

EC50 [1]: 65 nM
SMILES: CN1CCN(c2cc(-n3ccnc3Nc3cc(Nc4ccc(OC(F)(F)F)cc4)ncn3)cc(C(F)(F)F)c2)CC1

EC50 [1]: 88 nM
SMILES: FC(F)(F)Oc1ccc(Nc2cc(Nc3nccn3-c3cc(N4CCC(N5CCOCC5)CC4)cc(C(F)(F)F)c3)ncn2)cc1

EC50 [1]: 90 nM
hepatic extraction ratio [18]: 0.316
solubility thermodynamic [19]: 110 µg/mL (≈ 166 µM)
SMILES: CN1CCN(C2CCN(c3cc(-n4ccnc4Nc4cc(Nc5ccc(OC(F)(F)F)cc5)ncn4)cc(C(F)(F)F)c3)CC2)CC1

EC50 [1]: 92 nM
SMILES: FC(F)(F)Oc1ccc(Nc2cc(Nc3nccn3-c3cc(N4CCC(N5CCCC5)CC4)cc(C(F)(F)F)c3)ncn2)cc1

EC50 [1]: 87 nM
SMILES: FC(F)(F)Oc1ccc(Nc2cc(Nc3nccn3-c3cc(NCCN4CCOCC4)cc(C(F)(F)F)c3)ncn2)cc1

EC50 [1]: 46 nM
hepatic extraction ratio [16]: 0.367
hepatic extraction ratio [17]: < 0.17
hepatic extraction ratio [18]: < 0.31
solubility thermodynamic [19]: 80 µg/mL (≈ 141 µM)
SMILES: CCN(CC)CCNC(=O)c1cccc(-n2ccnc2Nc2cc(Nc3ccc(OC(F)(F)F)cc3)nc(C)n2)c1

EC50 [1]: 91 nM
SMILES: CN1CCN(CCNc2cc(-n3ccnc3Nc3cc(Nc4ccc(OC(F)(F)F)cc4)ncn3)cc(C(F)(F)F)c2)CC1

EC50 [1]: 60 nM
hepatic extraction ratio [16]: 0.275
hepatic extraction ratio [17]: < 0.17
solubility thermodynamic [19]: 89 µg/mL (≈ 153 µM)
SMILES: CCN1CCCC1CNC(=O)c1cccc(-n2ccnc2Nc2cc(Nc3ccc(OC(F)(F)F)cc3)nc(C)n2)c1 (stereo not given)

EC50 [1]: 69 nM
hepatic extraction ratio [16]: 0.243
hepatic extraction ratio [17]: < 0.17
hepatic extraction ratio [18]: < 0.42
solubility thermodynamic [19]: 90 µg/mL (≈ 154 µM)
SMILES: Cc1nc(Nc2ccc(OC(F)(F)F)cc2)cc(Nc2nccn2-c2cccc(C(=O)NCCN3CCOCC3)c2)n1

EC50 [1]: 54 nM
SMILES: CNc1nc(Nc2ccc(OC(F)(F)F)cc2)cc(Nc2nccn2-c2cccc(C(F)(F)F)c2)n1

EC50 [1]: 20 nM
SMILES: OC(c1cc(C(F)(F)F)nc2c(C(F)(F)F)cccc12)C1CCCCN1 (stereo not given) [MEFLOQUINE]

EC50 [1]: 30 nM
SMILES: COc1ncnc(NS(=O)(=O)c2ccc(N)cc2)c1OC [SULFADOXINE]
